Assay [1] deals with Pseudomonas aeruginosa. Description: Inhibition of biofilm formation in Pseudomonas aeruginosa PAO1 at 10 uM incubated for 10 hrs by crystal violet staining based microtiter plate method relative to control. Format: functional. Particulars: PAO1, 10 h. An outline of the steps: (§1)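 PAO1 or PA14 grown at 37 °C with 10 µM compound or vehicle. Expressed as percent biofilm biomass versus vehicle-treated control; mean ± SEM.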

The target in assay [2] is Transcriptional activator protein LasR (Pseudomonas aeruginosa (strain ATCC 15692 / PAO1 / 1C / PRS 101 / LMG12228)) (UniProt P25084). Description: Inhibition of Pseudomonas aeruginosa PAO1 LasR transfected with lasB-GFP at 10 uM measured after 12 hrs by fluorescence based microtiter plate reader method. The gist of the method:
(§2)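 GFP reporter strains (PqsR: PA14 pAW1::GFP; LasR: PAO1 lasB::GFP) grown 12 h in LB broth with 5% BSA, with or without 10 µM compound.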

Assay [3] concerns the target Voltage-gated inwardly rectifying potassium channel KCNH2 (Homo sapiens, UniProt Q12809). Description: Inhibition of human ERG.
Assay [4] concerns the target T1, Transcriptional regulator MvfR (Pseudomonas aeruginosa PA14) (UniProt A0A072ZLE6).
T1 sequence (whole entry): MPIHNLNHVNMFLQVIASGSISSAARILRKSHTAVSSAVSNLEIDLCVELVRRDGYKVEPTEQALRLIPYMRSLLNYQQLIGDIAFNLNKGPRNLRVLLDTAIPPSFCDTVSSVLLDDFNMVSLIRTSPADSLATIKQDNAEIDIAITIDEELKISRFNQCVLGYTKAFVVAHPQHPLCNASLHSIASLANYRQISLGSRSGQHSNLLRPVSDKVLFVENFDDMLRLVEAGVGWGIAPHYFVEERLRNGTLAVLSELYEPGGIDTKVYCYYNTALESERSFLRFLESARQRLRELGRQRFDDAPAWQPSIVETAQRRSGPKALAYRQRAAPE
Description: Inhibition of Pseudomonas aeruginosa PAO1 PqsR assessed as increase in pyocyanin production level at 10 uM measured after 10 mins by spectrometry based analysis relative to control. An outline of the steps:
(§3)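 PAO1 cultured with or without 10 µM compound. Pyocyanin quantified by a spectrometry-based method and expressed as percent of vehicle-treated control. Mean ± SEM of at least 32 replicates.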

Assay [5] concerns Pseudomonas aeruginosa. As to the kind of experiment: Inhibition of biofilm formation in Pseudomonas aeruginosa PA14 at 10 uM incubated for 10 hrs by crystal violet staining based microtiter plate method relative to control. Format: functional. As to conditions: PA14, 10 h. An outline of the steps:
as §1

The target of assay [6] is T1, Transcriptional regulator MvfR (Pseudomonas aeruginosa PA14). As to the kind of experiment: Inhibition of Pseudomonas aeruginosa PA14 PqsR transfected with pAW1-GFP at 10 uM measured after 12 hrs by fluorescence based microtiter plate reader method. An outline of the steps:
as §2

For assay [7], the system named is Pseudomonas aeruginosa. Description: Inhibition of pyocyanin production in Pseudomonas aeruginosa at 1 uM relative to control. In kind it is functional.
Assay [8] is described as follows: Inhibition of quorum sensing system in Pseudomonas aeruginosa assessed as reduction of rhamnolipids level at 10 uM measured after 24 hrs by methylene-blue based assay relative to control. An outline of the steps:
(§4)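 P. aeruginosa grown 24 h with or without 10 µM compound. Rhamnolipids quantified by methylene-blue assay against a six-point standard curve of commercial rhamnolipids.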

Assay [9] deals with Pseudomonas aeruginosa. Description: Inhibition of pyoverdin production in Pseudomonas aeruginosa at 10 uM relative to control. In kind it is functional.
For assay [10], the system named is Pseudomonas aeruginosa. Description: Inhibition of biofilm formation in Pseudomonas aeruginosa at 50 uM relative to control. Format: functional.
In assay [11] the test system is Pseudomonas aeruginosa. Description: Inhibition of pyocyanin production in Pseudomonas aeruginosa at 50 uM relative to control. In kind it is functional.
Assay [12] relates to Pseudomonas aeruginosa. As to the kind of experiment: Inhibition of biofilm formation in Pseudomonas aeruginosa PA14 at 10 uM incubated for 10 hrs by crystal violet staining based microtiter plate method. In kind it is functional, organism-based. The gist of the method:
as §1

The subject of assay [13] is Pseudomonas aeruginosa. As to the kind of experiment: Inhibition of biofilm formation in Pseudomonas aeruginosa PAO1 at 10 uM incubated for 10 hrs by crystal violet staining based microtiter plate method. Format: functional, organism-based. An outline of the steps:
as §1

Assay [14] addresses T1, Transcriptional regulator MvfR (Pseudomonas aeruginosa PA14). As to the kind of experiment: Inhibition of Pseudomonas aeruginosa PAO1 PqsR assessed as reduction in pyocyanin production level at 10 uM measured after 10 mins by spectrometry based analysis. An outline of the steps: as §3
Assay [15] can be described thus: Inhibition of quorum sensing system in Pseudomonas aeruginosa assessed as reduction of rhamnolipids level at 10 uM measured after 24 hrs by methylene-blue based assay. The gist of the method:
as §4

The target of assay [16] is T1, Transcriptional regulator MvfR (Pseudomonas aeruginosa PA14). Description: Inhibition of Pseudomonas aeruginosa PqsR at 5 uM relative to control.
Assay [17] concerns Pseudomonas aeruginosa. Description: Inhibition of pyocyanin production in Pseudomonas aeruginosa at 100 uM relative to control. In kind it is functional.

The source made the active and inactive calls. No cut-off for these calls is given here.

By inhibition is commonly meant the change of the read-out against control, counted positive when it falls. By IC50 is commonly meant the concentration that gives 50% inhibition.

Voltage-gated inwardly rectifying potassium channel KCNH2, sequence (Q12809 whole entry): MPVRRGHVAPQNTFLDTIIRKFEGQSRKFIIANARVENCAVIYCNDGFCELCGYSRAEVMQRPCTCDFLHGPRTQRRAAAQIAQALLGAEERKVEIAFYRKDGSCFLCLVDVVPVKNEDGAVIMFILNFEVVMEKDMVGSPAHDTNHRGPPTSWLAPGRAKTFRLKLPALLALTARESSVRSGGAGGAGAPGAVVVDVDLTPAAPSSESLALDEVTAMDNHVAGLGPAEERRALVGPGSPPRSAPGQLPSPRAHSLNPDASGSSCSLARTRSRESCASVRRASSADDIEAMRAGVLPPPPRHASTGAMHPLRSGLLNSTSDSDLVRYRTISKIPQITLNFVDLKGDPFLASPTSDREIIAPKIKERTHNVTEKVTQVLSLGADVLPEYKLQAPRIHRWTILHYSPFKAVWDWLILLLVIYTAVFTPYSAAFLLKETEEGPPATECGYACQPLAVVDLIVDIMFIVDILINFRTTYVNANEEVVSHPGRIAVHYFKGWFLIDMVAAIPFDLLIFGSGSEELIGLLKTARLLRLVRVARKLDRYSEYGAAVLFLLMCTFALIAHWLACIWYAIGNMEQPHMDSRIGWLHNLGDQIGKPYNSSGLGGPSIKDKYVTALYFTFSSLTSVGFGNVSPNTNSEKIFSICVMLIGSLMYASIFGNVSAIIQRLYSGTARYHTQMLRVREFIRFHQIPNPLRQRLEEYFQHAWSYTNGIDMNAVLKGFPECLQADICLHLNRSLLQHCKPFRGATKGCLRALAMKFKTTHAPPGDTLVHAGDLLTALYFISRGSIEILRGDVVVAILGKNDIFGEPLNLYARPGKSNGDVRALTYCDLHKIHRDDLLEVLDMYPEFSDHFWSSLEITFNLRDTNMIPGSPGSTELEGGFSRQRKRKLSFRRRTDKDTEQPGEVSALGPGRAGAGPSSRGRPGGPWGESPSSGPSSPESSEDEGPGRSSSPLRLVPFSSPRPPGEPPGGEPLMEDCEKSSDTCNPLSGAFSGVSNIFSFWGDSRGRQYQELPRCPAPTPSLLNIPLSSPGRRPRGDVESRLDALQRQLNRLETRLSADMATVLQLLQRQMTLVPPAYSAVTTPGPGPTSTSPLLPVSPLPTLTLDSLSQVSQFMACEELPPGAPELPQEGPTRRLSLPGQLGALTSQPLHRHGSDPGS
Transcriptional activator protein LasR (Pseudomonas aeruginosa (strain ATCC 15692 / PAO1 / 1C / PRS 101 / LMG12228)), sequence (P25084 whole entry): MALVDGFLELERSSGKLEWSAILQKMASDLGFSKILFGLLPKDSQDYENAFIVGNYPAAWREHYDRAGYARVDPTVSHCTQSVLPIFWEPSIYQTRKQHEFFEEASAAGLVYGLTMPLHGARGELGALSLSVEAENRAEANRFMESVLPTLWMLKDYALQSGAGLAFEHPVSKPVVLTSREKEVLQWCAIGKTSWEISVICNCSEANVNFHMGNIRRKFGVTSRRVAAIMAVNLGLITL

As for `O=C(CCCS(=O)(=O)c1ccccc1)Nc1nc(=O)[nH]cc1F`, the inhibition at 10 µM with Pseudomonas aeruginosa [1] and with Pseudomonas aeruginosa [5] was 40 to 60% each time. Besides, the inhibition entry in assay [2] and in assay [6] was “inactive” each time. Moreover, the IC50 in assay [3] came to 40.5 µM. Besides, the inhibition in assay [4] was in the range of 20 to 90%.

As to `Cc1ccc(N(C)C(=O)c2ccc3c(c2)CC(c2ccc(Cl)cc2)OC3=O)cc1C` (stereo not drawn), the inhibition at 10 µM with Pseudomonas aeruginosa [1] and in the assay on Pseudomonas aeruginosa [5] was 40 to 60% each time. The compound further had an IC50 in assay [3] of 2.92 µM.

Consider `O=C(CSc1nc2cc([N+](=O)[O-])ccc2[nH]1)Nc1ccc(Oc2ccccc2)cc1`, for which half-maximal inhibition in assay [3] (IC50) required 8.24 µM. Also, the inhibition at 1 µM in the assay with Pseudomonas aeruginosa [7] was 95%.

Take `O=C(CCCC(=O)c1cccc([N+](=O)[O-])c1)NC1CCCC1`: the inhibition in assay [8] lay within 30 to 50%. In addition, the inhibition at 10 µM in the assay on Pseudomonas aeruginosa [1] and in the assay with Pseudomonas aeruginosa [5] was 40 to 60% throughout. The same compound had a 50% inhibitory concentration (IC50) in assay [3] of 20.4 µM.

Take `O=C1C=C(Br)/C(=C/Br)O1`: the inhibition at 10 µM with Pseudomonas aeruginosa [9] is above 90%.

On to `O=C(Cc1ccc(Br)cc1)N[C@H]1CCOC1=O`, for which the figures for the inhibition at 50 µM in the assay on Pseudomonas aeruginosa [10] and in the assay on Pseudomonas aeruginosa [11] were 40% and 10 to 30%, respectively.

`CCCCOc1cc(Cl)c(/N=N/c2c(O)ccc3ccccc23)c(OCCCC)c1`: the inhibition result (with Pseudomonas aeruginosa [12]; in the assay with Pseudomonas aeruginosa [13]; in assay [14]) was “inactive” throughout. In addition, in assay [3], 0.4 µM corresponded to half-maximal inhibition (IC50).

Turning to `O=C(CCCS(=O)(=O)c1ccccc1)Nc1cc[nH]c(=O)n1`, the inhibition at 10 µM with Pseudomonas aeruginosa [1] and in the assay with Pseudomonas aeruginosa [5] was 40 to 60% each time. This compound yielded an IC50 in assay [3] of 67.8 µM. Moreover, the inhibition in [4] was in the range of 20 to 90%.

For the compound `O=C(CCNC(=O)c1cccc([N+](=O)[O-])c1)NC1CCOC1=O` (stereo not drawn), the inhibition in assay [8] lay in the range of 30 to 50%. Besides, the inhibition at 10 µM in the assay on Pseudomonas aeruginosa [1] and with Pseudomonas aeruginosa [5] was 40 to 60% in each case. Further, the IC50 in [3] was 904 µM.

As for `O=C(CCCS(=O)(=O)c1ccccc1)NC1CCOC1=O` (stereo not drawn), the inhibition in assay [8] lay within 30 to 50%. The inhibition at 10 µM in the assay with Pseudomonas aeruginosa [1] and in the assay with Pseudomonas aeruginosa [5] was 40 to 60% throughout. The compound also displayed an IC50 in [3] of 109 µM.

On to `O=C(c1cn(CCCNCc2ccc(Oc3ccc(Cl)cc3)cc2)nn1)N1CCOCC1`, for which the inhibition result in [15] was “inactive”. Besides, the inhibition at 10 µM in the assay with Pseudomonas aeruginosa [1] and in the assay on Pseudomonas aeruginosa [5] was 40 to 60% each time. The compound further registered a half-maximal inhibitory concentration (IC50) in [3] of 0.678 µM.

In the case of `Cc1ccc(NC(=O)c2ccc3c(c2)CC(c2ccc(Cl)cc2)OC3=O)cc1C` (stereo not drawn), the inhibition at 10 µM in the assay on Pseudomonas aeruginosa [1] and with Pseudomonas aeruginosa [5] was 40 to 60% each time. This compound gave an IC50 in assay [3] of 6.77 µM.

In the case of `CCCCOc1cc(Cl)cc(OCCCC)c1/N=N/c1c(O)ccc2ccccc12`, the inhibition entry (in the assay with Pseudomonas aeruginosa [12]; in the assay with Pseudomonas aeruginosa [13]; in assay [14]) was “inactive” each time.

`CCCCCCCc1[nH]c2ccc([N+](=O)[O-])cc2c(=O)c1CO` had an inhibition in assay [16] of 100%. For the same compound, the inhibition at 10 µM in the assay with Pseudomonas aeruginosa [1] and in the assay on Pseudomonas aeruginosa [5] was 40 to 60% throughout.

For `O=C(CCNC(=O)c1cccc([N+](=O)[O-])c1)Nc1nc(=O)[nH]cc1F`, the inhibition at 10 µM with Pseudomonas aeruginosa [1] and with Pseudomonas aeruginosa [5] was 40 to 60% each time. The inhibition entry in assay [2] is “inactive”. The compound also gave an IC50 in assay [3] of 356 µM. For the same compound, the inhibition in [4] fell in the range of 20 to 90%. Moreover, the inhibition result in [6] is “Active”.

Consider `CCCCCCCCCNC(=O)CC(=O)c1ccccc1`, for which 100 µM produced 90% inhibition with Pseudomonas aeruginosa [17].

As to `CCCCOc1ccc(Cl)c(OCCCC)c1/N=N/c1c(O)ccc2ccccc12`, the inhibition entry (with Pseudomonas aeruginosa [12]; in the assay on Pseudomonas aeruginosa [13]; in assay [14]) was “inactive” throughout. In assay [3], this compound came in with an IC50 of 0.38 µM.

Source of the values: ChEMBL document CHEMBL4312019, “Design, synthesis, and evaluation of compounds capable of reducing Pseudomonas aeruginosa virulence” (Eur J Med Chem, 2020).
